Results taken from ChEMBL document CHEMBL4052782, “Neuropathic pain-alleviating effects of pyrazole-conjugated arylsulfonamides as 5-HT6 receptor antagonists” (Bioorg Med Chem Lett, 2017).
Activity calls are given as the source filed them. The rule behind the calls is not given here.

Legend:
[1] = target: T1, 5-hydroxytryptamine receptor 6 (Homo sapiens, UniProt P50406); experiment: Antagonist activity at human 5-HT6R expressed in human HeLa cells assessed as inhibition of 5-HT-induced cAMP levels pre-treated for 10 mins before 30 mins stimulation with 5-HT by D2-dye based HTRF assay; assay type: functional, cell-based
Summary of the method: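 HeLa cells stably expressing human 5-HT6 receptor, kept at 37°C in 5% CO2/95% air, suspended in PBS with 2 mM IBMX. Compound pretreatment 10 min, then 100 nM 5-HT stimulation 30 min. d2-labelled cAMP and cryptate-labelled anti-cAMP antibody added, 1 h at room temperature. Fluorescence read at 314 nm excitation, 668 and 620 nm emission.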

[2] = target: T1, 5-hydroxytryptamine receptor 6; experiment: Inhibition of ligand binding to human 5-HT6R at 10 uM relative to control
Rattus norvegicus [3] = experiment: Antineuropathic pain activity in rat spinal nerve ligation model assessed as effect on mechanical allodynia by measuring frequency of paw withdrawal at 100 mg/kg, po measured up to 3 hrs; assay type: functional, organism-based
Summary of the method: (§1)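 Rats with spinal nerve ligation neuropathic injury, dosed orally at 100 mg/kg (n = 3–6 per group). Allodynia tested before injury, before dosing (post-injury day 14), and 1, 3 and 5 h after dosing. Values compared with pre-administration values by paired t-test, P < 0.05.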

Rattus norvegicus [4] = experiment: Antineuropathic pain activity in rat spinal nerve ligation model assessed as effect on cold allodynia by measuring paw withdrawal response at 100 mg/kg, po measured up to 5 hrs; assay type: functional, organism-based; summary of the method: as §1
CYP3A4 = CYP3A4 (Homo sapiens, UniProt P08684); experiment: Inhibition of recombinant human CYP3A4 expressed in baculosomes assessed as remaining activity at 10 uM preincubated for 10 mins followed by Vivid CYP450 substrate addition in presence of NADP+ by fluorescence assay relative to ketoconazole; assay type: ADME; conditions: probe Vivid CYP450 substrate, read-out: Activity
Summary of the method: (§2)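 Remaining percent CYP activity measured at 10 µM test concentration. Values are means ± SD of triplicate experiments.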

CYP2D6 = CYP2D6 (Homo sapiens, UniProt P10635); experiment: Inhibition of recombinant human CYP2D6 expressed in baculosomes assessed as remaining activity at 10 uM preincubated for 10 mins followed by Vivid substrate addition in presence of NADP+ by fluorescence assay relative to […]; assay type: ADME; conditions: probe Vivid substrate, read-out: Activity; summary of the method: as §2
[5] = target: Voltage-gated inwardly rectifying potassium channel KCNH2 (Homo sapiens, UniProt Q12809); experiment: Inhibition of human ERG expressed in CHOK1 cells by patch clamp method
Rattus norvegicus [6] = experiment: Poteny index, ratio of gabapentin to test compound antineuropathic pain activity in rat spinal nerve ligation model assessed as effect on mechanical allodynia by measuring frequency of paw withdrawal at 100 mg/kg, po; assay type: functional
CYP2C9 = CYP2C9 (Homo sapiens, UniProt P08684); experiment: Inhibition of recombinant human CYP2C9 expressed in baculosomes assessed as remaining activity at 10 uM preincubated for 10 mins followed by Vivid CYP450 substrate addition in presence of NADP+ by fluorescence assay relative to miconazole; assay type: ADME; conditions: probe Vivid CYP450 substrate, read-out: Activity; summary of the method: as §2
Sequence of CYP2C9 (P08684 whole entry): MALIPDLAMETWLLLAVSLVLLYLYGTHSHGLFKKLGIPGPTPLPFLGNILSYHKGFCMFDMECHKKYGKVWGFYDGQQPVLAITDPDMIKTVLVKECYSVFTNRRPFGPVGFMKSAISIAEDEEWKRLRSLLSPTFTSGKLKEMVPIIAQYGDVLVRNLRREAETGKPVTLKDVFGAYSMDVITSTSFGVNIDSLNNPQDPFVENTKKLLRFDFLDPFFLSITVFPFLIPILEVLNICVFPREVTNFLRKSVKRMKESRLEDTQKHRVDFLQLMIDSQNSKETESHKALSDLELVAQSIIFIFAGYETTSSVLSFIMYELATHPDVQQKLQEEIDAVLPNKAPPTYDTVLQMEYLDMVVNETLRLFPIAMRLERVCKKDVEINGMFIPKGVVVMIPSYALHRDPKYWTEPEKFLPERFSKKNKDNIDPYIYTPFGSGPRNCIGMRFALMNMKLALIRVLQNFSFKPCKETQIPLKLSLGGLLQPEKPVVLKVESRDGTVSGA

T1 sequence (P50406 whole entry): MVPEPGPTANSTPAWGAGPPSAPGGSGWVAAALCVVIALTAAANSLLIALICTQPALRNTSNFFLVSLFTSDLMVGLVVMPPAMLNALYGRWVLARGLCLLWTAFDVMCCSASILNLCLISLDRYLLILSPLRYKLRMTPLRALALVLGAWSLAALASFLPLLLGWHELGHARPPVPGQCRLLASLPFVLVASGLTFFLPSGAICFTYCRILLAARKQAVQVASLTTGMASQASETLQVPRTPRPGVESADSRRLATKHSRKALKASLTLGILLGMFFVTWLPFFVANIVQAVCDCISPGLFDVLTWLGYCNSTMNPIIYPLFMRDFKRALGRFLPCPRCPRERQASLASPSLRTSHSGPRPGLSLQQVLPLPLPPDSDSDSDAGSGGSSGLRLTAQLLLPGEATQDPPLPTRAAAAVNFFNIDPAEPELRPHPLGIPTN
Sequence of CYP2D6 (P10635 whole entry): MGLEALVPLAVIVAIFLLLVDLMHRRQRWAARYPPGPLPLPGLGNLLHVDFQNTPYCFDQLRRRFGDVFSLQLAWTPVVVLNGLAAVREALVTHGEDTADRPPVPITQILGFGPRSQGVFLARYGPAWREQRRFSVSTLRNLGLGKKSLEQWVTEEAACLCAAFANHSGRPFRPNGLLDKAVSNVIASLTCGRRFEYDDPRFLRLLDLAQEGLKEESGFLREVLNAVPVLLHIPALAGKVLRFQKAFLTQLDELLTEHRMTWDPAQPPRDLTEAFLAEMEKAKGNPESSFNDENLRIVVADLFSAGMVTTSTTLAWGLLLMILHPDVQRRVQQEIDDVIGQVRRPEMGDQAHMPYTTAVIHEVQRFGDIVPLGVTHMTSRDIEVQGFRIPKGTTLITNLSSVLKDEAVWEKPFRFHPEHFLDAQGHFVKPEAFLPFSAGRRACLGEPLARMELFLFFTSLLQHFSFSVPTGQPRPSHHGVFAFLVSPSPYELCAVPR
Sequence of CYP3A4 (P08684 whole entry): as the sequence (P08684 whole entry) above
Sequence of Voltage-gated inwardly rectifying potassium channel KCNH2 (Q12809 whole entry): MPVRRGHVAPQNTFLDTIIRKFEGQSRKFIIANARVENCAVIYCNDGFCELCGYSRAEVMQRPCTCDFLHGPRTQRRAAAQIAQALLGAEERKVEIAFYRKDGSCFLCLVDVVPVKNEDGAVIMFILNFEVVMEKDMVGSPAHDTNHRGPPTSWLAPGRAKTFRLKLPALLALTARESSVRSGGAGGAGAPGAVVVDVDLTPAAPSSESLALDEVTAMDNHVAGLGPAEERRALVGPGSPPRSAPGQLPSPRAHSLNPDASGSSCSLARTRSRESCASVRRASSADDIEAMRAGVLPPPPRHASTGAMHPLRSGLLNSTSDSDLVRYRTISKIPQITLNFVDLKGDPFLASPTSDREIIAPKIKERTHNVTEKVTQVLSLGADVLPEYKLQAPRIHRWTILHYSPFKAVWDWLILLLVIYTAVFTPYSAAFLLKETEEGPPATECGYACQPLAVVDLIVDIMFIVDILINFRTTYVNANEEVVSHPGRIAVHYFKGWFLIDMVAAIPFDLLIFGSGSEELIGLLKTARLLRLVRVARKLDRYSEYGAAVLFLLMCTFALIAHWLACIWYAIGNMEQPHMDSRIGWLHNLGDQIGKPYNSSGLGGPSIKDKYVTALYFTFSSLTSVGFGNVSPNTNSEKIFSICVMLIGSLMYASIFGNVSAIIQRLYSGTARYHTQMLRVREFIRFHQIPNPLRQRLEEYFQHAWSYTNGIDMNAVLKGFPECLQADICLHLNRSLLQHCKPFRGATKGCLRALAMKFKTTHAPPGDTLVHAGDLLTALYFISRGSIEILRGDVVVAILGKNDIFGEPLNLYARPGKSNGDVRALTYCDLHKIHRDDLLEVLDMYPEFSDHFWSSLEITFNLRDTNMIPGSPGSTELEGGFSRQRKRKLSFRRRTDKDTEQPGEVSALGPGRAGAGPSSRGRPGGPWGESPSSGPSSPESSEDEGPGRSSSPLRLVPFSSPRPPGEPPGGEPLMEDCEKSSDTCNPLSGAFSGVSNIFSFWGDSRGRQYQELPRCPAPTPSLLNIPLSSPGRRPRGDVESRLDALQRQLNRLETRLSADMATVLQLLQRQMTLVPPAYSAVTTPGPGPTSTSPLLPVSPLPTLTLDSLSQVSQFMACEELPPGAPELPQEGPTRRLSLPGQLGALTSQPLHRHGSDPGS

SMILES	IC50 [1] [nM]	inhibition [2] [%]	other results
CC(C)Cc1cc(CNS(=O)(=O)c2cccc3ccccc23)nn1-c1ccccc1	2430	77.7	
CC(C)Cc1cc(CNS(=O)(=O)c2ccccc2)nn1-c1ccccc1		11.3	
CC(C)Cc1cc(CNS(=O)(=O)Cc2cccc3ccccc23)nn1-c1ccccc1		28.7	
CC(C)Cc1cc(CNS(=O)(=O)c2ccc3ccccc3c2)nn1-c1ccccc1	3300	67.8	
CC(C)Cc1cc(CNS(=O)(=O)c2cccc(F)c2)nn1-c1ccccc1		19.5	
Cc1c(Cl)cccc1S(=O)(=O)NCc1cc(CC(C)C)n(-c2ccccc2)n1	4010	72.3	
NCC1(CC(=O)O)CCCCC1			Activity (Rattus norvegicus [3]): Active
CC(C)Cc1cc(CNS(=O)(=O)c2c(Cl)cccc2Cl)nn1-c1ccccc1	5650	59.4	
O=C1c2[nH]nc(NS(=O)(=O)c3ccc4ccccc4c3)c2CCN1CC1CCNCC1	310	94.1	
CC(C)Cc1cc(CNS(=O)(=O)c2cccc3cccnc23)nn1-c1ccccc1	1420	106	Activity (Rattus norvegicus [3]): Active; Activity (Rattus norvegicus [4]): inactive; activity at 10 µM (CYP3A4): 52.2%; activity at 10 µM (CYP2D6): 119%
CC(C)Cc1cc(CNS(=O)(=O)c2cccc3cccnc23)nn1-c1ccc(F)cc1	1780	93.4	IC50 [5]: 1600 nM; Ratio (Rattus norvegicus [6]): 60; Activity (Rattus norvegicus [3]): Active; activity at 10 µM (CYP2C9): 3.87%; Activity (Rattus norvegicus [4]): inactive; activity at 10 µM (CYP3A4): 34.5%; activity at 10 µM (CYP2D6): 64.8%
CC(C)Cc1cc(CNS(=O)(=O)c2cccc(Cl)c2)nn1-c1ccccc1	10900	40.8	
CC(C)Cc1cc(CNS(=O)(=O)Cc2cccc3ccccc23)nn1-c1ccc(F)cc1		36.1	
CC(C)Cc1cc(CNS(=O)(=O)c2ccc(C(C)(C)C)cc2)nn1-c1ccccc1	8780	51.1	
